In ChEMBL document CHEMBL1150357, “Synthesis and preliminary evaluation of some substituted coumarins as anticonvulsant agents” (Bioorg Med Chem, 2008):

Assays:
Mus musculus [1] = assay: Anticonvulsant activity against strychnine-induced seizures in Albino mouse assessed as survival time at 100 mg/kg, po administered 1 hr before strychnine challenge; format: functional
Mus musculus [2] = assay: Anticonvulsant activity in Albino mouse assessed as protection against pentylenetetrazole-induced seizures at 100 mg/kg, ip administered 1 hr before pentylenetetrazole challenge; format: functional; conditions: route intraperitoneal
Outline: (§1)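 Male albino mice (25–30 g), housed in groups of 10 and acclimated ≥2 days with free food and water. Test agent suspended in water with 2% Tween 80 and given ip. PTZ 112 mg/kg ip injected 1 h later. Mice without generalized convulsions scored as protected, expressed as % protection. PD50 by log-linear regression of dose-response across 50, 100, 200 mg/kg.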

Mus musculus [3] = assay: Anticonvulsant activity in Albino mouse assessed as protection against pentylenetetrazole-induced seizures at 50 mg/kg, ip administered 1 hr before pentylenetetrazole challenge; format: functional; conditions: route intraperitoneal; outline: as §1
Mus musculus [4] = assay: Anticonvulsant activity in ip dosed Albino mouse assessed as protection against pentylenetetrazole-induced seizures administered 1 hr before pentylenetetrazole challenge; format: functional; conditions: read-out: PD50
Outline: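 PTZ model in male albino mice (25–30 g), 10 per group. Test agents suspended in water with 2% Tween 80 and given ip at graded doses (50, 100, 200 mg/kg). Pentylenetetrazole 112 mg/kg ip given 1 h later. Absence of generalized convulsions scored as protection. PD50 obtained by log-linear regression of dose–response curves.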

[5] = Dissociation constant, pKa of the compound; format: physicochemical
Outline: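 Spectrophotometric pKa. Spectra of ionized and unionized forms recorded in 0.1 M HCl and 0.1 M NaOH with DMF. Absorbance read at the wavelength of maximal difference in phosphate buffer (Na2HPO4/KH2PO4, 0.15 M) with DMF at pH 7.6, 7.4, 7 and 6.8. pKa = pH + log[(Ai−A)/(A−Au)], averaged with SD.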

Mus musculus [6] = assay: Anticonvulsant activity in Albino mouse assessed as protection against pentylenetetrazole-induced seizures at 200 mg/kg, ip administered 1 hr before pentylenetetrazole challenge; format: functional; conditions: route intraperitoneal; outline: as §1
[7] = Toxicity against Albino mouse assessed as mortality after 24 hrs; format: organism-based; conditions: in vivo
Outline: (§2)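 Male albino mice (25–30 g), groups of 8. Single injected doses at equal log intervals (400, 800, 1600, 3200 mg/kg), bracketed by preliminary no-kill and LD100 doses. Deaths counted at 24 h. LD50 calculated by the Spearman–Karber method.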

Mus musculus [8] = assay: Toxicity against Albino mouse assessed as mortality at 400 mg/kg after 24 hrs; format: organism-based; parameters: dose 400 mg/kg; conditions: in vivo; outline: as §2
Mus musculus [9] = assay: Toxicity against Albino mouse assessed as mortality at 3200 mg/kg after 24 hrs; format: organism-based; parameters: dose 3200 mg/kg; conditions: in vivo; outline: as §2
Mus musculus [10] = assay: Anticonvulsant activity in Albino mouse assessed as protection against pentylenetetrazole-induced seizures at 10 mg/kg, ip administered 1 hr before pentylenetetrazole challenge; format: functional; conditions: route intraperitoneal
Outline: (§3)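 Male albino mice (25–30 g), housed 10 per group and acclimated for at least 2 days. Dosed ip, suspended in water with 2% Tween 80. Pentylenetetrazole 112 mg/kg ip given 1 h later. Mice without generalized convulsions counted as protected; reported as % protection.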

Mus musculus [11] = assay: Anticonvulsant activity in Albino mouse assessed as protection against pentylenetetrazole-induced seizures at 20 mg/kg, ip administered 1 hr before pentylenetetrazole challenge; format: functional; conditions: route intraperitoneal; outline: as §3
Mus musculus [12] = assay: Anticonvulsant activity in Albino mouse assessed as protection against pentylenetetrazole-induced seizures at 30 mg/kg, ip administered 1 hr before pentylenetetrazole challenge; format: functional; conditions: route intraperitoneal; outline: as §3

CCNc1nc2ccc3oc(=O)ccc3c2s1
Survival (Mus musculus [1]): 6.26 min

CCOC(=O)c1s/c(=N/c2ccc3oc(=O)ccc3c2)n(C2CCCCC2)c1C
Survival (Mus musculus [1]): 3.14 min
Activity (Mus musculus [2]): 60%

CNc1nc2ccc3oc(=O)ccc3c2s1
Activity (Mus musculus [2]): 0%

CCN1C(=O)/C(=C/c2ccc(Cl)cc2)S/C1=N/c1ccc2oc(=O)ccc2c1
Survival (Mus musculus [1]): 5.18 min

CCn1c(-c2ccc(OC)cc2)cs/c1=N/c1ccc2oc(=O)ccc2c1
Survival (Mus musculus [1]): 7.55 min
Activity (Mus musculus [3]): 20%
ED50 (Mus musculus [4]): 138 mg/kg
pKa [5]: 7.63
Activity (Mus musculus [2]): 60%
Activity (Mus musculus [6]): 60%

CCNC(=S)Nc1ccc2oc(=O)ccc2c1
Survival (Mus musculus [1]): 3.92 min
Activity (Mus musculus [3]): 20%
ED50 (Mus musculus [4]): 125 mg/kg
pKa [5]: 5.62
Activity (Mus musculus [2]): 60%
Activity (Mus musculus [6]): 70%

O=c1ccc2cc(NC(=S)NC3CCCCC3)ccc2o1
Survival (Mus musculus [1]): 5.02 min
Activity (Mus musculus [2]): 30%

O=c1ccc2cc(NC(=S)Nc3ccc(Cl)cc3)ccc2o1
Survival (Mus musculus [1]): 5.33 min
Activity (Mus musculus [2]): 20%

O=C1CS/C(=N/c2nc3ccc4oc(=O)ccc4c3s2)N1
Survival (Mus musculus [1]): 5.44 min
Activity (Mus musculus [2]): 40%

CCOC(=O)c1s/c(=N/c2ccc3oc(=O)ccc3c2)n(C)c1C
Activity (Mus musculus [2]): 0%

CCOC(=O)c1s/c(=N/c2ccc3oc(=O)ccc3c2)n(CC)c1C
Survival (Mus musculus [1]): 5 min
Activity (Mus musculus [3]): 30%
LD50 at 24 h [7]: 1450 mg/kg
Activity (Mus musculus [8]): Non-toxic
ED50 (Mus musculus [4]): 95 mg/kg
pKa [5]: 7.44
Activity (Mus musculus [9]): Toxic
Activity (Mus musculus [2]): 80%
Activity (Mus musculus [6]): 90%

COc1ccc(-c2cs/c(=N/c3ccc4oc(=O)ccc4c3)n2-c2ccc(Cl)cc2)cc1
Activity (Mus musculus [2]): 30%

O=C(CCl)Nc1nc2ccc3oc(=O)ccc3c2s1
Survival (Mus musculus [1]): 4.4 min
Activity (Mus musculus [2]): 0%

CCN1C(=O)CS/C1=N/c1ccc2oc(=O)ccc2c1
Activity (Mus musculus [2]): 30%

CCN1C(=O)/C(=C/c2ccc([N+](=O)[O-])cc2)S/C1=N/c1ccc2oc(=O)ccc2c1
Survival (Mus musculus [1]): 4.85 min
Activity (Mus musculus [2]): 30%

CCn1c(-c2ccc(Br)cc2)cs/c1=N/c1ccc2oc(=O)ccc2c1
Survival (Mus musculus [1]): 8.36 min
Activity (Mus musculus [2]): 30%

CCCN1C(=O)CS/C1=N/c1ccc2oc(=O)ccc2c1
Survival (Mus musculus [1]): 5.4 min

COc1ccc(-c2cs/c(=N/c3ccc4oc(=O)ccc4c3)n2C2CCCCC2)cc1
Survival (Mus musculus [1]): 4.5 min
Activity (Mus musculus [2]): 20%

CCC1(c2ccccc2)C(=O)NC(=O)NC1=O [PHENOBARBITAL]
Activity (Mus musculus [10]): 40%
ED50 (Mus musculus [4]): 16 mg/kg
Activity (Mus musculus [11]): 70%
Activity (Mus musculus [12]): 90%

O=C1NC(=O)C(c2ccccc2)(c2ccccc2)N1 [PHENYTOIN]
Survival (Mus musculus [1]): 13.8 min
